Activity calls are given as the source filed them. The rule behind the calls is not given here.
What was measured:
[1] = biological target: T1, E3 ubiquitin-protein ligase Mdm2 (Homo sapiens, UniProt Q00987); assay: Inhibition of GST fused human Hdm2 assessed as polyubiquitylation by electrochemiluminescence assay
Summary of the method: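 Cell-free ubiquitylation. Lysate GST-Hdm2 captured on glutathione-coated wells for 1 h at RT. E1/UbcH5B were pre-charged with ubiquitin, ATP and DTT in PBS for 30 min, then added with sample for 30 min at RT. Read-out was ruthenium anti-polyubiquitin electrochemiluminescence, normalised between no-inhibitor (0%) and EDTA (100%). Tested at 100–0.02 µg/mL in quadruplicate.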
Target sequence in this assay (Q00987 whole entry, the tested form may be a part): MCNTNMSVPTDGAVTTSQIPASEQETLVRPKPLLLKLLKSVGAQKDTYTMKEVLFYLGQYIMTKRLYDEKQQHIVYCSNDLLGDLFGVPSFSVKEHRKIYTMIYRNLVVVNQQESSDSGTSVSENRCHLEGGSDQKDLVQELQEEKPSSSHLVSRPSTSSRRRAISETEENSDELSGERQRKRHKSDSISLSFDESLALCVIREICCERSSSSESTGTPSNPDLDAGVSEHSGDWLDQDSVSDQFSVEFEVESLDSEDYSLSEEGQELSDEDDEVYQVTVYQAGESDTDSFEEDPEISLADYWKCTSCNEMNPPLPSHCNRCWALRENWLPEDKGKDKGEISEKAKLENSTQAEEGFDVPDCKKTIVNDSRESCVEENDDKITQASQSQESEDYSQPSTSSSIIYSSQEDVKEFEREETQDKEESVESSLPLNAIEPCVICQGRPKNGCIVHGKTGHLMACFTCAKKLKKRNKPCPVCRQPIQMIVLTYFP

[2] = biological target: T1, E3 ubiquitin-protein ligase Mdm2; assay: Inhibition of GST fused human Hdm2 in human RPE cells assessed as increase in p53 level at 1 to 10 uM after 8 hrs by immunoblotting; type: cell-based
Summary of the method: (§1)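 Tert-immortalized human retinal pigment epithelial (RPE) cells exposed to compound (1–10 µM) or 50 µM ALLN for 8 h. Cells lysed in RIPA buffer, post-nuclear supernatants resolved by SDS-PAGE, then immunoblotted for p53, Hdm2 and β-actin as loading control.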
Target sequence in this assay (Q00987 whole entry, looked up, the tested form may be a part): as the sequence (Q00987 whole entry, the tested form may be a part) above

[3] = biological target: T1, E3 ubiquitin-protein ligase Mdm2; assay: Inhibition of GST fused human Hdm2 in human RPE cells at 1 to 10 uM after 8 hrs by immunoblotting; type: cell-based; summary of the method: as §1
Target sequence in this assay (Q00987 whole entry, looked up, the tested form may be a part): as the sequence (Q00987 whole entry, the tested form may be a part) above

[4] = biological target: T1, E3 ubiquitin-protein ligase Mdm2; assay: Inhibition of GST fused human Hdm2 in human RPE cells assessed as increase in p53 level after 8 hrs by immunoblotting; type: cell-based; summary of the method: as §1
Target sequence in this assay (Q00987 whole entry, looked up, the tested form may be a part): as the sequence (Q00987 whole entry, the tested form may be a part) above

[5] = biological target: T1, E3 ubiquitin-protein ligase Mdm2; assay: Inhibition of GST fused human Hdm2 in human RPE cells after 8 hrs by immunoblotting; type: cell-based; summary of the method: as §1
Target sequence in this assay (Q00987 whole entry, looked up, the tested form may be a part): as the sequence (Q00987 whole entry, the tested form may be a part) above

[6] = biological target: T1, E3 ubiquitin-protein ligase Mdm2; assay: Inhibition of GST fused human Hdm2 expressed in p53 and mdm2-deficient mouse embryo fibroblasts under control of p53-independent promotor at 10 uM after 8 hrs by immunoblotting
Summary of the method: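 p53−/−mdm2−/− mouse embryo fibroblasts transiently transfected with Hdm2 plasmid under a CMV promoter. 48 h later they were treated with 10 µM compound for 8 h, and Hdm2 and β-actin were measured by immunoblotting.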
Target sequence in this assay (Q00987 whole entry, looked up, the tested form may be a part): as the sequence (Q00987 whole entry, the tested form may be a part) above

[7] = biological target: T1, E3 ubiquitin-protein ligase Mdm2; assay: Inhibition of GST fused human Hdm2 in human RPE cells assessed as increase in p53 level at 10 uM after 8 hrs by immunoblotting
Target sequence in this assay (Q00987 whole entry, looked up, the tested form may be a part): as the sequence (Q00987 whole entry, the tested form may be a part) above

[8] = biological target: T1, E3 ubiquitin-protein ligase Mdm2; assay: Inhibition of GST fused human Hdm2 in human RPE cells at 10 uM after 8 hrs by immunoblotting
[9] = Cytotoxicity against human RPE cells assessed as increase in p53 level at 10 uM after 8 hrs by immunoblotting; type: cell-based; summary of the method: as §1
[10] = biological target: T1, E3 ubiquitin-protein ligase Mdm2; assay: Inhibition of GST fused human Hdm2 in human RPE cells assessed as increase in p53 level at 1 uM after 8 hrs by immunoblotting; type: cell-based; summary of the method: as §1
[11] = Cytotoxicity against human RPE cells at 10 uM; type: cell-based; summary of the method: as §1
[12] = Cytotoxicity against wild type p53-proficient mouse C8 cells at 5 to 20 uM after 20 hrs by trypan blue exclusion assay; type: cell-based; details: c8, 20 h
Summary of the method: (§2)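 p53-deficient (A9) and wild-type p53 (C8) mouse embryo fibroblasts treated 20 h with compound at 5–20 µM. Cell death by trypan blue exclusion. Mean and standard deviation of three independent experiments.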

[13] = biological target: T1, E3 ubiquitin-protein ligase Mdm2; assay: Inhibition of GST fused human Hdm2 in human HCT 116 cells expressing wild type p53 assessed as prevention of N-acetyl-leucyl-leucyl-norleucinal-induced accumulation of ubiquitylated p53 accumulation; type: cell-based
A9 = assay: Cytotoxicity against p53-deficient mouse A9 cells at 5 to 20 uM after 20 hrs by trypan blue exclusion assay; type: cell-based; details: a9, 20 h; summary of the method: as §2
[14] = biological target: T1, E3 ubiquitin-protein ligase Mdm2; assay: Inhibition of Hdm2-mediated p53 degradation in human U2OS cells co-transfected with p53-Hdm2 at 50 uM after 8 hrs by immunoblotting; type: cell-based
[15] = biological target: T1, E3 ubiquitin-protein ligase Mdm2; assay: Inhibition of Hdm2-mediated p53 degradation in human U2-OS cells co-transfected with p53-Hdm2 after 8 hrs by immunoblotting; type: cell-based; details: U2OS
[16] = Cytotoxicity against human RPE cells transformed with adenovirus E1A at 3 to 25 uM after 17 hrs by trypan blue exclusion assay; type: cell-based
Summary of the method: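 Parental RPE and adenovirus E1A-transformed RPE cells incubated 17 h with compound (3–25 µM) or 1 µg/ml adriamycin. Cell death scored by trypan blue exclusion. Mean and standard deviation of three independent experiments.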

HCT-116 [17] = assay: Cytotoxicity against p53-proficient human HCT 116 cells at 5 to 20 uM after 20 hrs by trypan blue exclusion assay; type: functional, cell-based
U2OS = assay: Induction of apoptosis in human U2OS cells assessed as activation of p53-dependent transactivation by luciferase reporter gene assay at 1 to 10 uM after 22 hrs; type: functional, cell-based
Summary of the method: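 U2OS-pG13 p53-reporter cells incubated 22 h with compound (1–10 µM) or 1 µg/ml adriamycin. Cells lysed in reporter lysis buffer and spun at 14,000 g for 20 min; luciferase activity of supernatant read as RLU. Mean and standard deviation of three independent experiments.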

HCT-116 [18] = assay: Cytotoxicity against p53-deficient human HCT 116 cells at 5 to 20 uM after 20 hrs by trypan blue exclusion assay; type: functional, cell-based

Structure (SMILES) | IC50 [1] [µM] | Activity [2] | Activity [3] | Activity [4] | Activity [5] | Activity [6] | Activity [7] | Activity [8] | also measured
COc1c(C)c(CCN(C)C)c2c(c1OC)SSSSS2 | 121 | inactive | inactive | – | – | – | – | – | –
CSC1=C(CCN)c2nc3ccccc3c3ccnc(c23)C1=O [DIPLAMINE B] | 101 | – | – | Dose-dependent effect | Dose-dependent effect | Active | Active | Active | –
COc1cc(CCN(C)C)c2c(c1O)SSSSS2 [ISOLISSOCLINOTOXIN B] | 58.6 | – | – | – | – | – | – | – | Activity [9]: Active; Activity [10]: inactive; Activity [11]: Toxic
NCCc1c2c(c3nccc4c3c1Nc1ccccc1-4)OCS2 [LISSOCLINIDINE B] | – | – | – | Dose-dependent effect | Dose-dependent effect | Active | Active | Active | Activity [12]: Active; Activity [13]: Active; Activity (A9): Not Active; Activity [14]: inactive; Activity [15]: Dose-dependent effect; Activity [16]: Dose-dependent effect; Activity (HCT-116 [17]): Active; Activity (U2OS): Dose-dependent effect; Activity (HCT-116 [18]): inactive
COc1cc(CCN)c2c(c1OC)SSSSS2 [VARACIN] | > 295 | inactive | inactive | – | – | – | – | – | –

Reference: ChEMBL document CHEMBL1151701, “Discovery of new pyridoacridine alkaloids from Lissoclinum cf. badium that inhibit the ubiquitin ligase activity of Hdm2 and stabilize p53” (Bioorg Med Chem, 2008)
